# Screens: PubChem, The Scripps Research Institute Molecular Screening Center
# ZTA counter: counter-screen for EBNA-1 inhibitors: inhibitors of Epstein-Barr virus ZTA | P03206 | ZTA-DNA binding, fluorescence polarization | inhibition, % at 11 µM | 0.15% of 320,000 active; in the data active means inhibition above about 33%
# FID counter: counter-screen for HCV NS3 helicase inhibitors: DNA intercalator displacement. 0.17% of 290,000 active. AID 1845. DNA fluorescent intercalator displacement, fluorescence. inhibition, % at 7.9 µM; in the data active means inhibition above about 37%;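 further: 0% = vehicle and 100% = reference compound; higher means more ethidium bromide displaced from hairpin DNA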
# HCV NS3 hel inh: HCV NS3 helicase inhibition. inhibition, % at 10.9 µM. AID 1800. NS3 helicase DNA unwinding, Cy5 molecular beacon fluorescence. 0.56% of 290,000 active;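 active means inhibition above the mean of all tested compounds plus 3 SD, set per campaign, cut at about 35% in these data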;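 further: 0% = DMSO wells and 100% = thioflavine S control wells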
#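 System: NS3 helicase fragment of HCV / Schedule: 1 h at 25 °C / Control set: DMSO alone as 0% and 110 µM thioflavine S as 100% / Reagent: Cy5/quencher beacon DNA duplex and ATP to start / Technique: Cy5 fluorescence / Replication: singlicate / Evaluation: % inhibition of end-to-start signal ratio versus controls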
# GPR7 antagonist: antagonists of human GPR7 (neuropeptides B/W receptor 1) | 1.1% of 290,000 active | P48145 | GPR7-expressing cells, fluorescence antagonist assay | inhibition, % at 4.4 µM; in the data active means inhibition above about 16%, passing the limit was not always enough;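 further: cells stimulated with the agonist NPW; 0% = agonist with vehicle and 100% = vehicle without agonist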
# Target sequence (P48145 whole entry, looked up): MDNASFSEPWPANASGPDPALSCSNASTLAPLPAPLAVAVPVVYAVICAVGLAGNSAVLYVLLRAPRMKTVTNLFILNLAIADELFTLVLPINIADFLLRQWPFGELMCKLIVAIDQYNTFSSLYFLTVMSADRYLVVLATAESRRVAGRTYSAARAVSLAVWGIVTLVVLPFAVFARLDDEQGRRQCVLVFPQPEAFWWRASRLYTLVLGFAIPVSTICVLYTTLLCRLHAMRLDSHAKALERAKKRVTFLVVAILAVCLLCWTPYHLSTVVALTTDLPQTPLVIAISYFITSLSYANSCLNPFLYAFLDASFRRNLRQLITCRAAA
# EBNA-1 inh: blocks EBNA-1 binding to DNA. inhibition, % at 14.8 µM. 0.34% of 300,000 active. AID 1950. EBNA-1 DNA binding, fluorescence polarization; in the data active means inhibition above about 28%
# EBNA-1 inh conf: EBNA-1 (EBV) inhibition, confirmation. AID 2292. 35% of 830 active. inhibition, % at 14.8 µM. Recombinant EBNA-1 DBD, Cy5-DNA fluorescence polarization. shares compounds with EBNA-1 inh;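 active means mean inhibition across replicates above a set limit taken from the earlier primary screen, cut at about 28% in these data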;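 further: plate controls were EBNA-1 protein with DMSO for no effect and wells lacking EBNA-1 for full effect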
# ZTA DNA inh trip: counter-screen for EBNA-1 inhibitors: Epstein-Barr virus ZTA inhibitors, triplicate | Zta-ZRE DNA binding, Cy5 fluorescence polarization | shares compounds with EBNA-1 inh | AID 2328 | 830 tested, under 10 active | inhibition, % at 11.1 µM;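 active means mean inhibition over triplicates above a set limit taken from the primary EBNA-1 screen, cut at about 37% in these data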;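 further: purified full length Zta protein with Cy5 labeled ZRE DNA probe; 0% = Zta with DMSO and 100% = wells lacking Zta protein; inhibitors lower polarization by freeing the labeled DNA probe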
# * marks the source's active call; other numbers are inactive results; · = not tested or not shown. An excerpt weighted towards active compounds, which were near 2% of everything screened.
SMILES,ZTA counter,FID counter,HCV NS3 hel inh,GPR7 antagonist,EBNA-1 inh,EBNA-1 inh conf,ZTA DNA inh trip
O=C(COC(=O)c1cccc(O)c1)Nc1ccc(S(=O)(=O)N2CCOCC2)cc1,-3,·,·,·,·,·,·
O=C(NC1CCC(O)CC1)C1CCN(S(=O)(=O)c2c(Cl)cccc2Cl)CC1 (stereo unspecified),4,·,·,·,·,·,·
CN(C)S(=O)(=O)c1cccc(NC(=S)N/N=C/c2cccc(O)c2)c1,-6,-5,7,-7,3,·,·
CCC(C(=O)NCCc1c[nH]c2ccc(C)cc12)c1ccccc1 (stereo unspecified),5,-22,-13,7,2,·,·
O=C(Cn1c(O)c(/C=C2\C=Nc3ccc(Br)cc32)sc1=O)N1CCCC1,-5,6,0,2,29*,10,-1
Cc1ccc(C(=O)CSc2nnc(CNc3ccc(C)cc3C)o2)cc1,-10,-2,-4,1,31*,1,-7
Cc1ccc2nc(-c3cccnc3SCC(=O)N3c4ccccc4CC3C)[nH]c2c1 (stereo unspecified),8,-2,-3,0,28*,30*,-6
COc1ccc(S(=O)(=O)N2CCOCC2)cc1NC(=O)c1ccccc1-c1ccc(C(F)(F)F)cc1,-1,-1,-3,-9,32*,37*,14
COc1ccc(NC(=O)c2cc(S(=O)(=O)N3CCc4ccccc43)cn2C)cc1OC,7,-27,-5,2,40*,39*,-1
O=c1[nH]cc(S(=O)(=O)N2CCN(c3cccc(C(F)(F)F)c3)CC2)c(=O)[nH]1,-7,·,·,·,31*,-5,4
O=[N+]([O-])c1cccc(/C=N/Nc2nc(NCc3ccccc3)nc(N3CCOCC3)n2)c1,11,-18,-11,-5,49*,71*,0
CCOC(=O)C1(Cc2cccc(Cl)c2)CCCN(C(=O)c2ccco2)C1 (stereo unspecified),-6,-52,-12,10,-1,·,·
O=C(CSc1nnc(NC(=O)C2CC(=O)N(c3ccc(F)cc3)C2)s1)NCc1ccco1 (stereo unspecified),16,-19,20,-15,6,·,·
COc1ccc(N2CCN(S(=O)(=O)c3ccc(C(=O)NCc4ccco4)cc3)CC2)cc1,-12,-1,-4,-4,38*,27,3
Cc1ccc2c(c1)N1C(=O)c3ccccc3C1C1=C(CC(C)(C)CC1=O)N2 (stereo unspecified),6,-15,-6,-12,93*,-11,-5
O=C(Nc1ccc(NC(=O)c2ccccc2O)cc1)Nc1ccc(F)cc1F,-8,2,-11,-13,38*,10,-9
Cc1ccc(C)c(NC(=O)C(Sc2nc3ccccc3c(=O)n2CC(C)C)c2ccccc2)c1 (stereo unspecified),-7,-1,-5,-16,32*,-1,2
CC(C)NC(=O)C1CC(=O)N(c2ccc(F)c(Cl)c2)C1 (stereo unspecified),-18,-1,-7,-8,32*,4,6
COc1ccc(CN2CC(C(=O)NCCCN3CCCCC3)CC2=O)cc1 (stereo unspecified),-23,-3,10,-2,-13,·,·
COc1ccc(CN2CC(C(=O)N3CCOCC3)CC2=O)cc1 (stereo unspecified),-3,0,-2,-1,47*,-13,-26
Cc1cc(O)c(C(=O)Nc2cccc(Cl)c2)c(=O)n1C,-8,0,-2,-11,1,·,·
COC(=O)COc1ccc(/C=N/NC(=O)c2ccc(N(Cc3ccccc3)S(C)(=O)=O)cc2)cc1,-20,-35,-10,-2,67*,16,0
CCCCCCCCOc1ccc(C(=O)O)cc1,0,·,·,·,·,·,·
COc1ccccc1CNC(=O)[C@H](C)NC(=O)C1CCN(C(=O)[C@@H]2CCCN2C(=O)OC(C)(C)C)CC1,2,-33,-23,-2,11,·,·
COc1ccc([N+](=O)[O-])cc1NCc1cccnc1,-10,3,15,-2,4,·,·
COc1ccc(-c2csc(N3C(=O)CNC3=S)n2)cc1,-1,-1,-8,-3,82*,44*,-11
COc1ccc(-c2nc(SCC(=O)Nc3nccs3)c(-c3ccc(Cl)cc3)[nH]2)cc1,4,-3,-31,-12,73*,32*,-2
